In experiment [1] the test system is Yersinia pseudotuberculosis. The experiment in a line: Effect on T3S in Yersinia pseudotuberculosis 3 pIB29 assessed as inhibition of light emission at 20 uM by luciferase reporter gene assay. The essentials: (§1)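 YPIII pIB29 (yopE-luxAB) reporter strain grown overnight at ambient temperature in BHI with 5 mM EGTA and 20 mM MgCl2 to deplete calcium. Culture adjusted to OD600 0.15-0.25 and added to compounds in DMSO (final ≤1%). Incubated 1 h at ambient temperature with shaking, then 2 h at 37 °C. Decanal substrate added and luminescence read at once. Triplicates; repeated on ≥2 occasions.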
For orientation: Reporter assays use an easily measured gene product as a stand-in for the process of interest.

The subject of experiment [2] is Yersinia pseudotuberculosis. The experiment is described as follows: Effect on T3S in Yersinia pseudotuberculosis 3 pIB29 assessed as inhibition of light emission at 10 uM by luciferase reporter gene assay. The gist of the method:
as §1

In experiment [3] the test system is Yersinia pseudotuberculosis. The experiment in a line: Effect on T3S in Yersinia pseudotuberculosis 3 pIB29 assessed as inhibition of light emission at 100 uM by luciferase reporter gene assay. The gist of the method: as §1
Experiment [4] concerns Yersinia pseudotuberculosis. The experiment in a line: Effect on T3S in Yersinia pseudotuberculosis 3 pIB29 assessed as inhibition of light emission at 50 uM by luciferase reporter gene assay. The gist of the method: as §1

Active and inactive are the calls of the source. The rule behind the calls is not given here.

On to `CC(C)(C)c1ccc(NC(=O)c2cc(F)ccc2O)cc1`, for which the inhibition in experiment [1] was found to be 12%; in experiment [2], 13%; in experiment [3], 8%; in experiment [4], 13%.

Take `O=C(Nc1ccccc1)c1c(O)c(Cl)cc(Cl)c1Cl`: the inhibition in experiment [1] came to 21%; in experiment [2] it was 22%; in experiment [3] it was 31%; in experiment [4], 23%.

Consider `Cc1cc(C)cc(NC(=O)c2c(O)c(Cl)cc(Cl)c2Cl)c1`, for which the inhibition in experiment [1] was determined as 24%; in experiment [2], 21%; in experiment [3], 52%; in experiment [4], 46%.

For the compound `CC(C)(C)c1cc(NC(=O)c2cc(Br)ccc2O)cc(C(C)(C)C)c1`, the inhibition in experiment [1] was 9%; in experiment [2] it was 12%; in experiment [3], 0%; in experiment [4] it was -4%.

Turning to `COc1cc(Cl)c(C)cc1NC(=O)c1cc(C)ccc1OC(C)=O`, the result in experiment [1] and in experiment [2] was inactive. Moreover, the inhibition in experiment [4] is -2%.

Consider `CCCCCCCc1ccc(NC(=O)c2cc(I)cc(I)c2OC(C)=O)cc1`, for which the inhibition in experiment [1] turned out to be 19%; in experiment [2] it was 19%; in experiment [3], 5%; in experiment [4], 17%.

In the case of `COc1cc(Cl)c(C)cc1NC(=O)c1cccc(C(C)C)c1OC(C)=O`, the inhibition was 8% in experiment [1], 10% in experiment [2], -1% in experiment [3] and 4% in experiment [4].

In the case of `CC(=O)Oc1c(Cl)cc(Cl)c(Cl)c1C(=O)Nc1cc(C)cc(C)c1`, the inhibition turned out to be 6% in experiment [1], 6% in experiment [2], 20% in experiment [3] and 5% in experiment [4].

For `Cc1ccc(C(=O)Nc2ccccc2F)c(O)c1`, the inhibition in experiment [1] turned out to be 21%; in experiment [2], 23%; in experiment [3], 34%; in experiment [4] it was 35%.

Take `O=C(Nc1ccccc1F)c1cc(Br)cc(Br)c1O`: the inhibition in experiment [1] is 29%; in experiment [2], 14%; in experiment [3], 78%; in experiment [4] it was 64%.

As for `CC(=O)Oc1cc(C)ccc1C(=O)Nc1ccccc1F`, the inhibition in experiment [1] is 8%; in experiment [2], 0%; in experiment [3], 95%; in experiment [4], 53%.

With `CC(=O)Oc1c(I)cc(I)cc1C(=O)Nc1ccccc1`, the inhibition turned out to be 48% in experiment [1], 30% in experiment [2], 94% in experiment [3] and 75% in experiment [4].

On to `CC(=O)Oc1c(Cl)cc(Cl)c(Cl)c1C(=O)Nc1ccc(F)cc1`, for which the inhibition came out at 23% in experiment [1], 19% in experiment [2], 54% in experiment [3] and 32% in experiment [4].

In the case of `CC(=O)Oc1ccccc1C(=O)Nc1ccc(Cl)cc1`, the inhibition in experiment [1] was 44%; in experiment [2] it was 23%; in experiment [3] it was 99%; in experiment [4], 92%.

In the case of `O=C(Nc1ccc(Cl)cc1)c1ccccc1O`, the inhibition was determined as 64% in experiment [1], 14% in experiment [2], 100% in experiment [3] and 99% in experiment [4].

On to `CC(C)(C)c1ccc(NC(=O)c2c(O)c(Cl)cc(Cl)c2Cl)cc1`, for which the inhibition in experiment [1] was 28%; in experiment [2], 27%; in experiment [3], 34%; in experiment [4], 23%.

Turning to `CC(=O)Oc1c(Br)cc(Br)cc1C(=O)Nc1ccccc1F`, the inhibition in experiment [1] was found to be 15%; in experiment [2], 6%; in experiment [3] it was 83%; in experiment [4], 61%.

As for `CCCCCCCc1ccc(NC(=O)c2cc(I)cc(I)c2O)cc1`, the inhibition in experiment [1] was determined as 27%; in experiment [2], 30%; in experiment [3], 3%; in experiment [4], 22%.

On to `O=C(Nc1ccccc1)c1cc(I)cc(I)c1O`, for which the inhibition was 51% in experiment [1], 32% in experiment [2], 99% in experiment [3] and 87% in experiment [4].

Turning to `O=C(Nc1ccc(SC(F)(F)F)cc1)c1cc2cc(Br)ccc2c(Br)c1O`, the inhibition in experiment [1] is 55%; in experiment [2], 41%; in experiment [3] it was 63%; in experiment [4], 63%.

On to `O=C(Nc1ccc(Cl)cc1)c1cc(F)cc(F)c1`, for which the outcome in experiment [1], in experiment [2], in experiment [3] and in experiment [4] was inactive.

In the case of `CC(=O)Oc1ccc(Br)cc1C(=O)Nc1cc(C(C)(C)C)cc(C(C)(C)C)c1`, the result in experiment [1] and in experiment [2] was inactive. Besides, the inhibition in experiment [3] amounted to 0%; in experiment [4] it was 15%.

Take `CC(=O)Oc1c(Cl)cc(Cl)c(Cl)c1C(=O)Nc1ccc(C(C)(C)C)cc1`: the inhibition is 7% in experiment [1], 4% in experiment [2], 12% in experiment [3] and 19% in experiment [4].

Regarding `COc1cc(Cl)c(C)cc1NC(=O)c1cc(C)ccc1O`, the result in experiment [1] and in experiment [2] was inactive. For the same compound, the inhibition in experiment [3] is -1%; in experiment [4], 16%.

For `O=C(Nc1ccc(F)cc1)c1c(O)c(Cl)cc(Cl)c1Cl`, the inhibition is 19% in experiment [1], 19% in experiment [2], 45% in experiment [3] and 32% in experiment [4].

For `CC(=O)Oc1c(Cl)cc(Cl)c(Cl)c1C(=O)Nc1ccccc1`, the result in experiment [1] and in experiment [2] was inactive. For the same compound, the values for the inhibition in experiment [3] and in experiment [4] were 10% and 12%, respectively.

With `COc1cc(Cl)c(C)cc1NC(=O)c1cc(I)cc(I)c1OC(C)=O`, the inhibition was determined as 19% in experiment [1], 11% in experiment [2], 50% in experiment [3] and 35% in experiment [4].

Take `CC(C)(C)c1ccc(NC(=O)c2cc(I)cc(I)c2O)cc1`: the inhibition in experiment [1] came out at 40%; in experiment [2] it was 33%; in experiment [3] it was 42%; in experiment [4] it was 41%.

For the compound `CC(=O)Oc1c(C(=O)Nc2ccc(SC(F)(F)F)cc2)cc2cc(Br)ccc2c1Br`, the inhibition was 10% in experiment [1], 9% in experiment [2], -3% in experiment [3] and 4% in experiment [4].

For the compound `CC(=O)Oc1ccc(F)cc1C(=O)Nc1ccc(C(C)(C)C)cc1`, the inhibition in experiment [1] amounted to 37%; in experiment [2], 37%; in experiment [3], 22%; in experiment [4] it was 22%.

For the compound `CC(=O)Oc1c(I)cc(I)cc1C(=O)Nc1ccc(C(C)(C)C)cc1`, the inhibition in experiment [1] came out at 20%; in experiment [2], 17%; in experiment [3] it was 2%; in experiment [4], 17%.

Regarding `COc1cc(Cl)c(C)cc1NC(=O)c1cc(I)cc(I)c1O`, the inhibition in experiment [1] was 55%; in experiment [2], 35%; in experiment [3], 67%; in experiment [4], 57%.

For `COc1cc(Cl)c(C)cc1NC(=O)c1cccc(C(C)C)c1O`, the inhibition in experiment [1] worked out at 25%; in experiment [2] it was 23%; in experiment [3], 5%; in experiment [4], 19%.

What is called inhibition is the drop in the measured response relative to a control, in per cent.

Values taken from ChEMBL document CHEMBL1138297, “Design, synthesis, and multivariate quantitative structure-activity relationship of salicylanilides--potent inhibitors of type III secretion in Yersinia” (J Med Chem, 2007).
